Data on three molecules can be found in ChEMBL document CHEMBL1127562, “N-substituted spirosuccinimide, spiropyridazine, spiroazetidine, and acetic acid aldose reductase inhibitors derived from isoquinoline-1,3-diones. 2” (J Med Chem, 1994).

Calls of active or inactive are those of the source. The calls are words filed in the database; no cut-off is given here.

Test [1] addresses Aldo-keto reductase family 1 member B1 (Bos taurus) (UniProt P16116). Description: Inhibition of aldose reductase activity in partially purified bovine lens preparation at 10e-5 M. Put shortly: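 Partially purified bovine lens aldose reductase. Reduction of DL-glyceraldehyde substrate followed spectrophotometrically. Activity expressed as average inhibition at the tested concentrations, 1×10^-5, 1×10^-6, 1×10^-7 and 4×10^-6 M as printed; IC50 in M where given.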

The subject of test [2] is Rattus norvegicus. Description: Tested for in vivo inhibition of galactitol accumulation in the sciatic nerve of galactose-fed rats at the dose of 9.5 (mg/kg/day). In kind it is functional. The essentials: (§1)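 Rats fed a 20% galactose diet for 4 days, with test compound given in the diet at the stated daily dose (mg/kg/day). Read-out is inhibition of galactitol (polyol) accumulation in sciatic nerve. Values are % inhibition, mean ± SEM of six animals; p < 0.01 unless marked (some p < 0.05). NS = no significant inhibition of polyol accumulation. Tolrestat was the reference standard.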

Test [3] relates to Rattus norvegicus. Description: Tested for in vivo inhibition of galactitol accumulation in the lens of galactose-fed rats at the dose of 27.5 (mg/kg/day). Format: functional, Lens of camera-type eye.
For test [4], the system named is Rattus norvegicus. Description: Tested for in vivo inhibition of galactitol accumulation in the sciatic nerve of galactose-fed rats at the dose of 27.5 (mg/kg/day). Format: functional. Put shortly:
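Rats were given a 20% galactose diet for 4 days, with the test compound administered in the diet. Sciatic nerve galactitol accumulation was measured, and activity is given as % inhibition at the stated daily dose (mg/kg/day). Values are mean ± SEM, n = 6 animals; p < 0.01 unless indicated. NS means no significant inhibition of polyol accumulation.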

The test system of test [5] is Rattus norvegicus. Description: Tested for in vivo inhibition of galactitol accumulation in the lens of galactose-fed rats at the dose of 50.5 (mg/kg/day). Format: functional, Lens of camera-type eye.
Test [6] has as its system Rattus norvegicus. Description: Tested for in vivo inhibition of galactitol accumulation in the sciatic nerve of galactose-fed rats at the dose of 50.5 (mg/kg/day). Format: functional. The essentials:
as §1

For the molecule `CN1C(=O)CC2(C1=O)C(=O)N(Cc1nc3cc(C(F)(F)F)ccc3s1)C(=O)c1ccccc12` (configuration not stated), in test [1], the inhibition entry is “inactive”. Moreover, the Inhibition (commonly how much of the control response was suppressed) in the test on Rattus norvegicus [2] is on record as 82%.

With `CN1C(=O)c2ccc(Br)cc2C2(CC(=O)N2)C1=O` (configuration not stated), the Inhibition in the test with Rattus norvegicus [3] worked out at 36%; in the test with Rattus norvegicus [4], 54%.

For the molecule `NN1C(=O)CC2(C1=O)C(=O)N(Cc1ccc(Br)cc1F)C(=O)c1ccc(F)cc12` (configuration not stated), in test [1], the inhibition entry was “inactive”. Moreover, the Inhibition with Rattus norvegicus [5] is given as 54%; with Rattus norvegicus [6], 75%.
